Screening data (PubChem BioAssay)
DAGLB inh: DAGLB lipase inhibitors, primary screen, biochemical, fluorescence, HTS | HEK293T DAGLB membrane lysate, EnzChek fluorogenic substrate | inhibition, % at 5.17 µM | 0.059% of 340,000 active; in the data active = inhibition above about 34%;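 note: 0% = enzyme with vehicle and 100% = wells lacking enzyme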
Fh CTSL1 inh: Fasciola hepatica cathepsin L1 inhibitors, primary screen, counter-screen for PFM18AAP inhibitor project, biochemical, QFRET, fluorogenic peptide substrate. recombinant F. hepatica cathepsin L1, Z-Leu-Arg-MCA fluorescence. 0.49% of 300,000 active. AID 1906, 2009. inhibition, % at 5.96 µM;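 active = inhibition above the mean of all tested compounds plus 3 SD, set per screening campaign, cut at about 17% in these data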;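 note: 0% = plate median of test compound wells and 100% = 1 µM Z-Phe-Ala-diazomethylketone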
UCH37 inh: inhibitors of human UCH37 deubiquitinase, primary screen, biochemical, Ub-AMC cleavage, fluorescence. 0.33% of 330,000 active. inhibition, % (no concentration beside the values). Ubiquitin carboxyl-terminal hydrolase isozyme L5 (Homo sapiens), Q9Y5K5. purified proteasome/UCH37. AID 588478, 2011;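 active = mean inhibition over replicate wells above about 20%, limit read from the data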;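 note: 0% = compound-free wells with enzyme and 100% = wells lacking proteasome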
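system = Proteasome-associated human UCH37 deubiquitinase | amount = 0.15 nM proteasome as dispensed | medium = pH 7.4 Tris-HCl (50 mM) with ovalbumin, ATP-MgCl2, DTT | incubation = 30 min preincubation with enzyme, 25 min cleavage at room temperature | detection = AMC fluorescence 355/460 nm | read-out basis = percent inhibition | controls = no-proteasome and no-compound wells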
MT1-MMP act inh: blockers of MT1-MMP proenzyme processing, primary screen, HT1080 RFP-PRO-GFP cells, GFP/RFP fluorescence. Matrix metalloproteinase-14 (Homo sapiens), P50281. GFP/RFP ratio fluorescence, overnight; percent of plate control window, DMSO zero. GFP/RFP ratio change, % at 20 µM. 0.061% of 360,000 active. AID 651647, 2012;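 active = GFP/RFP ratio change of at least 30% with cell ATP level not reduced by more than half and red fluorescence within 50% of control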
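Assay system: RFP-PRO-GFP reporter HT1080 cells; read-out basis: GFP/RFP fluorescence ratio; benchmarks: DMSO wells and RFP-L50D-GFP cells; doses: 20 µM single dose, 1% DMSO; schedule: overnight cell settling, then overnight compound exposure, 37 °C, 5% CO2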
NRP1-CendR mod: modulators of CendR peptide binding to NRP-1, primary screen, biochemical, fluorescence polarization, uHTS | Neuropilin-1 (Homo sapiens), O14786 | AID 602438, 2012 | inhibition, % at 25 µM | FAM-RPARPAR peptide binding to NRP-1 | 0.85% of 360,000 active;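 active = inhibition or corrected inhibition above about 18%, plus a signal ratio from 0.5 to 1.5, limit read from the data, passing the limit was not always enough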
Target sequence (O14786 whole entry, looked up): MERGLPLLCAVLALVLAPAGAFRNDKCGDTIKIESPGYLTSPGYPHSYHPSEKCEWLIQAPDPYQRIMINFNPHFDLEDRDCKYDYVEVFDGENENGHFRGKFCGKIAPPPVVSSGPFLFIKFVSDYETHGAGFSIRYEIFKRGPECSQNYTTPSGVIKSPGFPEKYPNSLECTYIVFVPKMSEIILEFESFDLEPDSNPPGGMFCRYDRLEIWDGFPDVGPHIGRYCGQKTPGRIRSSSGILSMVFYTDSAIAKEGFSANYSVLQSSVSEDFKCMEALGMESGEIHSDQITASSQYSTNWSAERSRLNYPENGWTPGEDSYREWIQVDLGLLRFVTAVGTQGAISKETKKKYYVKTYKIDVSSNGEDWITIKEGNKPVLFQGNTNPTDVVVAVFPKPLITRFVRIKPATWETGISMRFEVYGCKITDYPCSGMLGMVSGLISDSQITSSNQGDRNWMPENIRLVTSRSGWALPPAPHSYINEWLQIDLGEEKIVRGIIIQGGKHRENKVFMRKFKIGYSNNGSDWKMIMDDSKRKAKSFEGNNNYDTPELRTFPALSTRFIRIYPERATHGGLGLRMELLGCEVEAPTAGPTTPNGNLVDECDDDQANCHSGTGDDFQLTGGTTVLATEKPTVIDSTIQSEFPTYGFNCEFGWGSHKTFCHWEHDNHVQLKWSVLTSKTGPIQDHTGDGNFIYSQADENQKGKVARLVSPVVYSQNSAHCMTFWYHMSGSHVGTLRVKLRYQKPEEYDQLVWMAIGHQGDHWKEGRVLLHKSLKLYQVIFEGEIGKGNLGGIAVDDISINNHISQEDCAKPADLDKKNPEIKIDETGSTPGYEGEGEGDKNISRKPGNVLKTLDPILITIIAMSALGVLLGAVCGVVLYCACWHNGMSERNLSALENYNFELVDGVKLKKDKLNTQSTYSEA
Active calls of the source: *; i = inactive; . = no result shown. Hits are enriched below; roughly 1.5% of the tested compounds scored in any of these assays.

SMILES	DAGLB inh	Fh CTSL1 inh	UCH37 inh	MT1-MMP act inh	NRP1-CendR mod
Cc1ccccc1NC(=O)Nc1cnccn1	-1	1	0	-2	-13
CN(C)c1nc(N(C)C)nc(N(C)C)n1	3	3	0	3	8
O=C(Nc1ccc2cn[nH]c2c1)c1c(Cl)cccc1Cl	0	-3	2	-6	-11
CCOC(=O)CNc1ccc2c(c1)OCO2	-1	-3	3	-77	34*
CC(C)NC(=O)NC(=O)COC(=O)c1ccc([N+](=O)[O-])cc1Cl	0	1	-2	0	-11
C/C(C=NNC(=O)c1cc(C(C)(C)C)[nH]n1)=C\c1ccccc1	.	.	8	.	.
CC(=O)Nc1ccc(C(C)=NNC(=O)c2ccc(COc3ccccc3Cl)o2)cc1	.	.	2	.	.
CC(C)C(=O)Nc1ccc(C(=O)NN=CC2CC3C=CC2C3)cc1 (stereo not drawn)	.	.	4	.	.
Cc1ccc(S(=O)(=O)Nc2cc(-c3nn(C)c(=O)c4ccccc34)ccc2N2CCOCC2)cc1	1	0	-5	3	-11
CC(C)(C)OC(=O)N[C@@H](C(=O)OC(C)(C)C)c1ccccc1	-8	.	3	0	13
O=[N+]([O-])c1cccc(C=Nc2cc3c(cc2Br)OCCO3)c1	-1	6	3	0	27*
NC(=O)NN=Cc1ccccc1OCc1cccc2ccccc12	.	.	5	.	.
CCOC(=O)Nc1ccc(S(=O)(=O)N2CCC(c3nc4ccccc4[nH]3)CC2)cc1	-6	.	.	-7	8
CCCOc1ccc(C=NNc2ccccn2)cc1OC	.	.	2	.	.
COc1ccc(N2CCN(C(=O)C(NC(=O)c3c(F)cccc3F)C(C)C)CC2)cc1 (stereo not drawn)	0	26*	3	3	3
NC(=O)C1CCCN1 (stereo not drawn)	-1	0	2	-4	22*
CCNS(=O)(=O)c1ccc(CCC(=O)O)cc1	0	-5	4	0	26*
c1ccc2c(c1)CCCN2Cc1nnnn1CC1CCCO1 (stereo not drawn)	-7	1	1	-35	24*
O=C(O)c1cccc(-c2ccc(C=c3sc4nc5ccccc5n4c3=O)o2)c1	.	.	5	.	.
O=C1C=C(O)c2cccc3cccc1c23	3	7	.	-17	41*
CSc1ccc(C=NNC(=O)c2ccccc2Cl)cc1	.	.	2	.	.
CC(=NNc1ccccn1)c1cccs1	.	.	8	.	.
NC(=O)c1ccc(N=Cc2ccc([N+](=O)[O-])s2)cc1	1	11	62*	5	-17
CCCCOC(=O)CSc1nnc(-c2ccc(Cl)cc2Cl)o1	-23	9	-3	7	15
Cn1c(=O)n(C)c2cc(/C=N/NC(N)=S)ccc21	-1	33*	.	7	-3
SMILES	DAGLB inh	Fh CTSL1 inh	UCH37 inh	MT1-MMP act inh	NRP1-CendR mod
Cc1ccc(C(=O)/C=C/NCc2ccc(F)cc2)cc1	-2	4	7	1	36*
C#CCOCCOCCOCCNc1nc(N2CCN(C(=O)Cn3cc(CCO)nn3)CC2)nc(N2CCN(C(=O)[C@H](C)n3cc(CCCN=C(N)N)nn3)CC2)n1	-2	.	.	1	23*
O=C(CSCc1ccccc1Br)NNC(=S)NCc1ccco1	2	-2	0	1	21*
CCOC(=O)[C@]12CCCC=C1N(CCC1=CCCCC1)C(=O)[C@H](CC(=O)NCC13CC4CC(CC(C4)C1)C3)C2	.	.	.	-22	22*
CCOc1cc(NC(=O)CCl)c(OCC)cc1NC(=O)CCl	1	88*	2	5	-2
COc1ccc(-c2csc(NCCc3nc4cc(C(=O)NCCCO)ccc4n3Cc3ccc(C)cc3)n2)cc1	3	4	1	1	27*
Cc1c(C(=O)NN=Cc2cccs2)nc2ccccn12	.	.	9	.	.
CCn1c(=S)sc2c(=O)n(CC(=O)NCCCc3ccccc3)c(C)nc21	1	1	6	2	26*
CC(Nc1ccc(Br)cc1)C(=O)NN=Cc1ccccc1OCc1ccccc1 (stereo not drawn)	.	.	3	.	.
Cc1nc2ccccc2n1CCC(=O)O	1	2	-3	-1	33*
Cc1ccc(NC(=O)c2ccc3c(c2)S(=O)(=O)c2ccccc2C3=O)cc1S(=O)(=O)N1CCOCC1	1	-3	0	-1	29*
CCNC(=O)CC(C)=NNC(=O)C1CCCCC1	.	.	2	.	.
COc1ccccc1Oc1ccc(S(=O)(=O)N2CCOCC2)cc1S(=O)(=O)N1CCOCC1	-2	-2	-4	-2	27*
Clc1ccccc1C=NN1CCN(Cc2ccccc2)CC1	.	.	0	.	.
CCN(Cc1ccncc1)C(=O)c1cc(COc2ccc(F)cc2F)on1	-3	2	0	1	43*
Cc1ccccc1-c1cc(C(=O)NCc2cccc(C(F)(F)F)c2)nn1CC1CC(c2cccc([N+](=O)[O-])c2)=NO1 (stereo not drawn)	-7	-2	35*	8	-2
Clc1ccc(CONc2ncnc3nonc23)c(Cl)c1	0	18*	5	-6	10
CN(C)c1ccc(N=Cc2nc(-c3ccccc3)oc2OC(=O)c2cccc(Cl)c2)cc1	-1	10	1	-6	28*
CC(=O)Nc1ccc(S(=O)(=O)NCCC(=O)NCCCc2ccccc2)cc1	1	.	4	6	22*
O=C(NCc1ccco1)/C(=C\C=C\c1ccccc1)NC(=O)c1ccco1	2	17*	13	2	-15
C#Cc1ccc([C@H]2C=C(C(=O)N3CCOCC3)O[C@@H](OCC)[C@@H]2CCCO)cc1	-2	-2	0	-10	24
CN(C)C(CNC(=O)C1CCCN(C(=O)c2ccc(Cl)cc2)C1)c1ccco1 (stereo not drawn)	0	18*	1	-2	-4
C=C(C)Cc1c(C)nc(-c2ccccc2)[nH]c1=O	0	26*	1	-1	-7
COc1ccc2ccccc2c1C=NNC(=O)c1ccc(C)s1	.	.	-7	.	.
